Drawing on ChEMBL document CHEMBL1944523, “Benzimidazolones: a new class of selective peroxisome proliferator-activated receptor γ (PPARγ) modulators” (J Med Chem, 2011), this text covers IC50, EC50 and Emax for 25 compounds.

Assay [1] concerns the target T1, Peroxisome proliferator-activated receptor alpha (Homo sapiens, UniProt Q07869).
T1 sequence (Q07869 whole entry): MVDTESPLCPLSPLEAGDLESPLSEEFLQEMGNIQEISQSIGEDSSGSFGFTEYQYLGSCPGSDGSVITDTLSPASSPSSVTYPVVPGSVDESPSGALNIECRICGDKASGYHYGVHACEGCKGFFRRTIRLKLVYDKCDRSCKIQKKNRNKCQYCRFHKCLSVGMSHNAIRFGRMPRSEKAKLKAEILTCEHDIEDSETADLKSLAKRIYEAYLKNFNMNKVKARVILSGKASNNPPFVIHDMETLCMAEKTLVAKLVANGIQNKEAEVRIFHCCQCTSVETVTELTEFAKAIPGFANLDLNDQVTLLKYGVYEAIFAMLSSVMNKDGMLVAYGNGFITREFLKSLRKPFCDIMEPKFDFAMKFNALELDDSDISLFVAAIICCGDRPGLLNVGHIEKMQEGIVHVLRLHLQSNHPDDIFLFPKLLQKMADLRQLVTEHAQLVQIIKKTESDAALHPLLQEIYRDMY
The assay can be described thus: Binding affinity to human PPARalpha expressed in COS-1 by scintillation proximity assay. In a few lines:
(§1)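 Scintillation proximity binding assay on PPAR receptors giving IC50; mean of three determinations.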
(SPA uses beads or plates that emit light when radiolabelled molecules are held near them.)

Assay [2] concerns the target T2, Peroxisome proliferator-activated receptor delta (Homo sapiens, UniProt Q03181).
T2 sequence (Q03181 whole entry): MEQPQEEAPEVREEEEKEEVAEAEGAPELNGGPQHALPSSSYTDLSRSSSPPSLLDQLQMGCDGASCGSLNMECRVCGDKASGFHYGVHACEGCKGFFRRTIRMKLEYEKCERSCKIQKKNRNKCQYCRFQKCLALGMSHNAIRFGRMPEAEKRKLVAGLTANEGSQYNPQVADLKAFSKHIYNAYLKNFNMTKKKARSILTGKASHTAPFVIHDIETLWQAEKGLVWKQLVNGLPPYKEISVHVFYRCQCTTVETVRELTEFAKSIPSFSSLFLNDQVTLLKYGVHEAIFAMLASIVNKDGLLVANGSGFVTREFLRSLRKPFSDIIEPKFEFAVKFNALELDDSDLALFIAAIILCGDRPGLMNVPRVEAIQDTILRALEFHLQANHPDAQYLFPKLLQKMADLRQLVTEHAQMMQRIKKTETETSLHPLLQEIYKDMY
The assay can be described thus: Binding affinity to PPARdelta by scintillation proximity assay. In a few lines: as §1

The target in assay [3] is T3, Peroxisome proliferator-activated receptor gamma (Homo sapiens, UniProt P37231).
T3 sequence (P37231 whole entry): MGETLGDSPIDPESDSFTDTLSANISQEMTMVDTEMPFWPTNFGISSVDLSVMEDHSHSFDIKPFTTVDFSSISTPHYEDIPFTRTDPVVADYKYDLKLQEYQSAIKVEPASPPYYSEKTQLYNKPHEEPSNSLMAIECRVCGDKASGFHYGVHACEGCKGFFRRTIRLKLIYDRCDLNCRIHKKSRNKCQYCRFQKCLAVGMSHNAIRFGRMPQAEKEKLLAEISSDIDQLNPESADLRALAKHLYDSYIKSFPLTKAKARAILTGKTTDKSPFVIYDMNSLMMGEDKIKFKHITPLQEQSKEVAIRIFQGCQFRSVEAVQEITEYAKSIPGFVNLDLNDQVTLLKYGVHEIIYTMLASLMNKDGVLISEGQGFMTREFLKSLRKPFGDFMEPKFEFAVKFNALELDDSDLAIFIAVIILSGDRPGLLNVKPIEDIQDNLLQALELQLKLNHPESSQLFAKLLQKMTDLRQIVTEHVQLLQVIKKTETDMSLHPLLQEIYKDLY
The assay can be described thus: Binding affinity to human PPARgamma by scintillation proximity assay. In a few lines:
as §1

Assay [4] concerns the target T3, Peroxisome proliferator-activated receptor gamma. Briefly: Partial agonist activity at human PPARgamma LBD assessed as activation of CBP1-453 by HTRF assay. Type of assay: functional. For orientation: Time-resolved FRET reads energy transfer from a long-lived donor to a nearby acceptor.
Assay [5] has the same target. Briefly: Partial agonist activity at human PPARgamma LBD assessed as activation of PGC1 by HTRF assay. The class given is functional.
Assay [6] has the same target. Briefly: Partial agonist activity at human PPARgamma LBD assessed as activation of PBP by HTRF assay. Type of assay: functional.
For assay [7] the target is unchanged. Briefly: Partial agonist activity at human PPARgamma LBD assessed as activation of Src-1 by HTRF assay. Type of assay: functional.
For assay [8] the target is unchanged. The assay can be described thus: Agonist activity at human PPARgamma expressed in COS-1 cells co-expressing with Gal4 by transactivation assay. The class given is functional, cell-based. The method, boiled down: (§2)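 GAL4-PPAR chimeric receptor transactivation in transiently co-transfected COS-1 cells with a GAL4-responsive reporter; potency as EC50 and maximum activation expressed relative to rosiglitazone; triplicate, mean reported.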

The target of assay [9] is T4, Peroxisome proliferator-activated receptor gamma (Homo sapiens) (UniProt P37231).
T4 sequence (whole entry): T3 sequence (P37231 whole entry)
The assay can be described thus: Agonist activity at human PPARgamma expressed in COS-1 cells co-expressing with Gal4 by transactivation assay relative to rosiglitazone. Type of assay: functional, cell-based. In a few lines: as §2

Turning to `COc1ccc2c(-n3c(=O)n(Cc4cccc(O[C@H](C)C(=O)O)c4)c4cc(C(F)(F)F)ccc43)noc2c1`, the IC50 in assay [1] is over 50000 nM; in assay [2], over 50000 nM; in [3], 924 nM.

For the compound `Cc1c(C(=O)c2ccc(Cl)cc2)c2ccc(OC(F)(F)F)cc2n1Cc1cccc(O[C@@H](C(=O)O)C(C)C)c1`, the EC50 in assay [4] was 7 nM; in [5] it was 5 nM; in [6] it was 6 nM; in assay [7] it was 9 nM.

In turn, `C[C@@H](Oc1cc(Cn2c(=O)n(-c3noc4ccc(Cl)cc34)c3ccc(C(F)(F)F)cc32)ccc1Cl)C(=O)O` gave an EC50 in assay [8] of 120 nM. The IC50 in [1] was over 50000 nM; in [2], over 50000 nM; in assay [3], 35.4 nM. The same compound yielded an Emax in assay [9] of 36%.

For `COc1ccc2c(-n3c(=O)n(-c4cccc([C@@]5(C)OC(=O)NC5=O)c4)c4cc(C(F)(F)F)ccc43)noc2c1`, the IC50 in assay [1] was over 50000 nM; in assay [2], over 50000 nM; in [3], 6930 nM.

As to `Cc1cccc2c(-n3c(=O)n(Cc4ccc(Cl)c(O[C@H](C)C(=O)O)c4)c4cc(C(F)(F)F)ccc43)noc12`, it took 4.1 nM to reach a half-maximal effect in assay [8] (EC50). The IC50 was over 50000 nM in assay [1], over 50000 nM in [2] and 9.2 nM in assay [3]. In addition, in assay [9], the Emax was determined as 25%.

For the compound `COc1ccc2c(-n3c(=O)n(Cc4ccc(Cl)c(O[C@H](C)C(=O)O)c4)c4cc(C(F)(F)F)ccc43)noc2c1`, it took 103 nM to reach a half-maximal effect in assay [8] (EC50). Further, the results for the IC50 in assay [1], in [2] and in [3] were over 50000 nM, over 50000 nM and 4.1 nM, respectively. The Emax in assay [9] turned out to be 28%.

In assay [8], `COc1ccc2c(-n3c(=O)n(Cc4ccc(Cl)c(O[C@H](C)C(=O)O)c4)c4cc(OC(F)(F)F)ccc43)noc2c1` displayed a half-maximal effective concentration (EC50) of 11.4 nM. For the same compound, the IC50 in assay [1] is over 50000 nM; in assay [2], over 50000 nM; in [3] it was 3.2 nM. Also, the Emax in [9] came out at 39%.

Consider `COc1ccc2c(-n3c(=O)n(Cc4ccc([C@@]5(C)OC(=O)NC5=O)cc4)c4cc(C(F)(F)F)ccc43)noc2c1`, for which the figures for the IC50 in assay [1], in assay [2] and in assay [3] were over 50000 nM, over 50000 nM and 2180 nM, respectively.

Consider `C[C@@H](Oc1cc(Cn2c(=O)n(Cc3ccc(Cl)cc3)c3ccc(C(F)(F)F)cc32)ccc1Cl)C(=O)O`, for which the EC50 in [8] was 3000 nM. For the same compound, the IC50 in assay [1] is over 50000 nM; in assay [2], over 50000 nM; in [3], 4800 nM. This compound returned an Emax in assay [9] of 17%.

On to `C[C@@H](Oc1cc(Cn2c(=O)n(-c3ccc(C(C)(C)C)cc3)c3ccc(C(F)(F)F)cc32)ccc1Cl)C(=O)O`, for which the EC50 was 480 nM in [4]; 460 nM in assay [5]; 135 nM in [8]; 440 nM in [6]; over 50000 nM in assay [7]. The half-maximal inhibitory concentration (IC50) in [1] is over 50000 nM; in assay [2], over 50000 nM; in assay [3], 161 nM. This compound also displayed an Emax in assay [9] of 15%.

Regarding `COc1ccc2c(-n3c(=O)n(Cc4cccc([C@@]5(C)OC(=O)NC5=O)c4)c4cc(C(F)(F)F)ccc43)noc2c1`, the Emax in [9] came out at 45%.

With `CN(CCOc1ccc(C[C@H](OCC(F)(F)F)C(=O)O)cc1)c1nc2ccccc2o1`, the EC50 in [4] is 1 nM; in assay [5], 1 nM; in assay [6], 1 nM; in [7], 2 nM.

In assay [8], `C[C@@H](Oc1cc(Cn2c(=O)n(C(=O)c3ccc(Cl)cc3)c3ccc(C(F)(F)F)cc32)ccc1Cl)C(=O)O` displayed an EC50 of 489 nM. The IC50 in assay [1] was over 50000 nM; in [2], over 50000 nM; in assay [3], 255 nM. In assay [9], the Emax turned out to be 21%.

Consider `CC[C@@H](Oc1cccc(Cn2c(=O)n(-c3noc4cc(OC)ccc34)c3ccc(C(F)(F)F)cc32)c1)C(=O)O`, for which the IC50 was over 50000 nM in assay [1], over 50000 nM in [2] and 3660 nM in assay [3].

Regarding `COc1ccc2c(-n3c(=O)n(Cc4ccc(Cl)c(O[C@H](C)C(=O)O)c4)c4ccc(OC(F)(F)F)cc43)noc2c1`, a half-maximal effect in assay [8] (EC50) was put at 13.2 nM. For the same compound, the values for the half-maximal inhibitory concentration (IC50) in assay [1], in assay [2] and in [3] were over 50000 nM, over 50000 nM and 4.1 nM, respectively. In assay [9], this compound showed an Emax of 31%.

As to `COc1ccc2c(-n3c(=O)n(Cc4ccc(Cl)c(O[C@H](C)C(=O)O)c4)c4ccc(C(F)(F)F)cc43)noc2c1`, in assay [8], the EC50 turned out to be 83 nM. For the same compound, the IC50 in [1] is over 50000 nM; in assay [2], over 50000 nM; in [3], 2.3 nM. The Emax in [9] came out at 43%.

Turning to `C[C@@H](Oc1cc(Cn2c(=O)n(-c3nc4ccc(Cl)cc4s3)c3ccc(C(F)(F)F)cc32)ccc1Cl)C(=O)O`, the values for the concentration for half-maximal inhibition (IC50) in assay [1], in [2] and in [3] were over 50000 nM, over 50000 nM and 1370 nM, respectively.

On to `COc1ccc2c(-n3c(=O)n(Cc4ccccc4[C@@]4(C)OC(=O)NC4=O)c4cc(C(F)(F)F)ccc43)noc2c1`, for which the IC50 in assay [1] is over 50000 nM; in assay [2], over 50000 nM; in assay [3], 6630 nM.

As for `COc1ccc2c(-n3c(=O)n(Cc4cc([C@@]5(C)OC(=O)NC5=O)ccc4Cl)c4cc(C(F)(F)F)ccc43)noc2c1`, in assay [8], the EC50 turned out to be 17 nM. Besides, the IC50 in [1] was over 50000 nM; in [2], over 50000 nM; in assay [3], 7.7 nM. The Emax in [9] stood at 28%.

The compound `COc1ccc2c(-n3c(=O)n(Cc4ccc(Cl)c(O[C@@H](C)C(=O)O)c4)c4cc(C(F)(F)F)ccc43)noc2c1` returned an EC50 in assay [8] of 3000 nM. Besides, the IC50 in assay [1] is over 50000 nM; in assay [2], over 50000 nM; in assay [3] it was 66 nM. Moreover, the Emax in [9] amounted to 4%.

Turning to `Cc1ccc2c(-n3c(=O)n(Cc4ccc(Cl)c(O[C@H](C)C(=O)O)c4)c4cc(C(F)(F)F)ccc43)noc2c1`, it took 77.5 nM to reach a half-maximal effect in assay [8] (EC50). For the same compound, the IC50 in assay [1] is over 50000 nM; in [2], over 50000 nM; in assay [3] it was 14.2 nM. This compound gave an Emax in [9] of 37%.

As for `Cc1c(C(=O)c2ccc(Cl)cc2)c2ccc(OC(F)(F)F)cc2n1Cc1cccc(O[C@H](C)C(=O)O)c1`, the EC50 in assay [4] was 6 nM; in assay [5], 5 nM; in [6], 5 nM; in assay [7] it was over 50000 nM.

In turn, `COc1ccc2c(-n3c(=O)n(Cc4cccc([C@@]5(C)OC(O)=NC5=O)c4)c4cc(C(F)(F)F)ccc43)noc2c1` gave an EC50 in assay [8] of 237 nM. Further, the IC50 is over 50000 nM in assay [1], over 50000 nM in assay [2] and 93 nM in [3].

`COc1ccc2c(-n3c(=O)n(Cc4cc(O[C@H](C)C(=O)O)ccc4Cl)c4cc(C(F)(F)F)ccc43)noc2c1` yielded an EC50 in [8] of 102 nM. Further, the values for the IC50 in assay [1], in [2] and in assay [3] were over 50000 nM, over 50000 nM and 9.1 nM, respectively. In addition, the Emax in [9] stood at 26%.

For the compound `Cc1ccc2onc(-n3c(=O)n(Cc4ccc(Cl)c(O[C@H](C)C(=O)O)c4)c4cc(C(F)(F)F)ccc43)c2c1`, in assay [8], the EC50 is 3000 nM. Further, the IC50 was over 50000 nM in [1], over 50000 nM in [2] and 11.2 nM in assay [3]. Besides, in [9], the Emax turned out to be 53%.

Usually IC50 stands for the point on the concentration scale where inhibition reaches its midpoint. Broadly, the EC50 is the concentration at which the effect is half-maximal.
